The species named for experiment [1] is Cavia porcellus. Put plainly: Ability to prevent constrictions induced by SRS-A (slow reacting substance of anaphylaxis) in guinea pig ileum at a concentration of 1x 10E-5 M. Format: functional.
The species entered for experiment [2] is Cavia porcellus. The experiment in a line: Ability to prevent constrictions induced by SRS-A (slow reacting substance of anaphylaxis) in guinea pig ileum. Type of experiment: functional. The procedure, abridged: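 Ileum segments (1.5 cm) from 200–250 g guinea pigs are held in Tyrode's solution with 10^-6 M atropine sulfate and 10^-6 M pyrilamine maleate, at 37 °C, aerated with 95% O2/5% CO2. SRS-A comes from egg albumin challenge of chopped lung from actively sensitized guinea pigs, dosed to give 50% of maximal isotonic contraction. Compound is added 3 min before challenge. Three concentrations (10–90% inhibition) are run in duplicate, and IC50 is taken from the log dose-response curve.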

Structures can show the parent of a compound that is named as a salt.

In turn, `CCN(CC)CCOC(=O)c1ccc2nc3ccc(OC)cc3c(=O)n2c1` came in with an inhibition at 10 µM in the experiment filed under Cavia porcellus [1] of 0%.

With `CC(C)c1ccc2nc3ccc(C(=O)NCCN(C4CCCCC4)C4CCCCC4)cn3c(=O)c2c1`, half-maximal inhibition in the experiment listed under Cavia porcellus [2] (IC50) required 2 µM.

`CCC(C)c1ccc2nc3ccc(C(=O)NCCN(CC)CC)cn3c(=O)c2c1` (stereo not drawn) registered an IC50 in the experiment filed under Cavia porcellus [2] of 10 µM.

The molecule `CC(C)c1ccc2nc3ccc(C(=O)OCCN4CCCCC4)cn3c(=O)c2c1` registered an IC50 in the experiment listed under Cavia porcellus [2] of 6 µM.

Turning to `CC(C)c1ccc2nc3ccc(C(=O)NCCN(C(C)C)C(C)C)cn3c(=O)c2c1`, the 50% inhibitory concentration (IC50) in the experiment filed under Cavia porcellus [2] was 1 µM.

`CC(C)c1ccc2nc3ccc(C(=O)NCCN4CCN(C(c5ccccc5)c5ccccc5)CC4)cn3c(=O)c2c1` had an IC50 in the experiment filed under Cavia porcellus [2] of 1 µM.

In the experiment filed under Cavia porcellus [2], `CCN(CC)CCNC(=O)c1ccc2nc3ccc(C(C)C)cc3c(=O)n2c1` came in with a half-inhibitory concentration (IC50) of 5 µM.

Consider `CC(C)c1ccc2nc3ccc(C(=O)NCCN4C(C)(C)CCCC4(C)C)cn3c(=O)c2c1`, for which half-maximal inhibition in the experiment listed under Cavia porcellus [2] (IC50) was put at 1 µM.

Molecule `CCN(CC)CCOC(=O)c1ccc2nc3ccc(C(C)C)cn3c(=O)c2c1` showed an inhibition at 10 µM in the experiment filed under Cavia porcellus [1] of 5%.

For the molecule `CCCCCOC(=O)c1ccc2nc3ccc(C(C)C)cc3c(=O)n2c1`, testing at 10 µM in the experiment filed under Cavia porcellus [1] gave an inhibition of 10%.

In the experiment listed under Cavia porcellus [2], `CC(C)c1ccc2nc3ccc(C(=O)NCCNc4ccccc4)cn3c(=O)c2c1` showed an IC50 of 2.5 µM.

In the case of `CCCc1c(OCC(O)COc2ccc3c(=O)cc(C(=O)O)oc3c2CCC)ccc(C(C)=O)c1O` (stereo not drawn) [FPL-55712 SODIUM SALT], the IC50 in the experiment filed under Cavia porcellus [2] was found to be 0.035 µM.

In the experiment listed under Cavia porcellus [2], `CCN(CC)CCNC(=O)c1ccc2nc3ccc(CC(C)C)cc3c(=O)n2c1` had an IC50 of 1 µM.

For the molecule `CCN(CC)CCOC(=O)c1ccc2nc3ccc(OC(C)C)cc3c(=O)n2c1`, testing at 10 µM in the experiment filed under Cavia porcellus [1] gave an inhibition of 17%.

With `CCN(CC)CCOC(=O)c1ccc2nc3ccc(C)cc3c(=O)n2c1`, the inhibition at 10 µM in the experiment listed under Cavia porcellus [1] worked out at 11%.

Molecule `CCN(CC)CCOC(=O)c1ccc2nc3ccc(SC)cc3c(=O)n2c1` had an inhibition at 10 µM in the experiment filed under Cavia porcellus [1] of 0%.

In the experiment filed under Cavia porcellus [2], `CC(C)c1ccc2nc3ccc(C(=O)NCCN4CCC(c5ccccc5)CC4)cn3c(=O)c2c1` yielded a 50% inhibitory concentration (IC50) of 1 µM.

In the experiment filed under Cavia porcellus [2], `CC(C)c1ccc2nc3ccc(C(=O)NCCN(c4ccccc4)c4ccccc4)cn3c(=O)c2c1` registered a 50% inhibitory concentration (IC50) of 10 µM.

Consider `CC(C)c1ccc2nc3ccc(C(=O)NCCN4CCCCC4)cn3c(=O)c2c1`, for which, in the experiment listed under Cavia porcellus [1], the inhibition at 10 µM was determined as 15%.

In the experiment listed under Cavia porcellus [1], `CCN(CC)CCNC(=O)c1ccc2nc3ccc(C(C)C)cn3c(=O)c2c1` yielded an inhibition at 10 µM of 6%.

In the experiment listed under Cavia porcellus [2], `CC(C)c1ccc2nc3ccc(C(=O)NCCN4CCC(Cc5ccccc5)CC4)cn3c(=O)c2c1` showed an IC50 of 1 µM.

Take `CCN(CC)CCNC(=O)c1ccc2nc3ccc(C(C)(C)C)cc3c(=O)n2c1`: the midpoint of inhibition in the experiment filed under Cavia porcellus [2], the IC50, lay at 10 µM.

Molecule `CC(C)c1ccc2nc3ccc(C(=O)NCCN4CCN(C)CC4)cn3c(=O)c2c1` registered an inhibition at 10 µM in the experiment listed under Cavia porcellus [1] of 34%.

The molecule `CC(C)c1ccc2nc3ccc(C(=O)NCCN(C)C)cn3c(=O)c2c1` displayed an inhibition at 10 µM in the experiment listed under Cavia porcellus [1] of 42%.

In the experiment listed under Cavia porcellus [2], `CCN(CC)CC(C)OC(=O)c1ccc2nc3ccc(C(C)C)cc3c(=O)n2c1` (stereo not drawn) had an IC50 of 10 µM.

Consider `CC(C)c1ccc2nc3ccc(C(=O)NCCN4CCN(c5ccccc5)CC4)cn3c(=O)c2c1`, for which inhibition in the experiment filed under Cavia porcellus [2] was half-maximal at 1 µM (IC50).

Turning to `CCN(CC)CCCNC(=O)c1ccc2nc3ccc(C(C)C)cc3c(=O)n2c1`, at 10 µM the inhibition in the experiment filed under Cavia porcellus [1] was 37%.

For `CCN(CC)CCOC(=O)c1ccc2nc3ccc(C(C)C)cc3c(=O)n2c1`, in the experiment listed under Cavia porcellus [2], half-maximal inhibition (IC50) required 4 µM.

In general, inhibition refers to the percentage by which the read-out fell short of the control. A lower inhibition goes with a weak effect. The term IC50 denotes the concentration needed to halve the response being measured. A low value points to greater potency in that assay.

Values taken from ChEMBL document CHEMBL1122396, “Antagonists of slow-reacting substance of anaphylaxis. 1. Pyrido[2,1-b]quinazolinecarboxylic acid derivatives” (J Med Chem, 1983).
